Hits are enriched below; roughly 4.2% of the tested compounds scored in any of these assays.
FXN GAA850 act: increases GAA850 frataxin promoter reporter activity | HEK293 lucGAA850 FXN promoter luciferase reporter, 24 h; percent of 10 µM SAHA response | activation, % at 6 µM | actives 0.56% (n = 360,000) | AID 540364;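 active = activation above the average of all compounds screened plus 3 SD, cutoff fixed separately per campaign, cut at about 7.5% in these data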;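 note: 0% = DMSO wells and 100% = 10 µM SAHA wells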
M18AAP inhibitor: blocks P. falciparum M18 aspartyl aminopeptidase. actives 1.2% (n = 290,000). AID 1822. recombinant PfM18AAP, H-Glu-NHMec fluorogenic cleavage. inhibition, % at 7.35 µM;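 active = inhibition above the campaign mean inhibition over all tested compounds plus 3 SD, cut at about 28% in these data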;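 note: 0% = plate median of test compound wells and 100% = 2 mM ZnCl2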
SENP1 FRET inh: blocks the human SENP1 SUMO protease catalytic domain. recombinant SENP1 catalytic domain, CyPet-SUMO1-YPet FRET cleavage. inhibition, % at 10 µM. actives 0.21% (n = 360,000). AID 624204;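 active = inhibition at least 30% at 10 µM, raw YFP signal under a set limit, fluorescence ratio 0.5 to 1.5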;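 note: 0% = enzyme with DMSO and 100% = no enzyme wells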
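material = recombinant human SENP1 catalytic domain, His6-tagged | quantity = 20 pM enzyme | reagent = 25 nM SUMO1 FRET substrate | compound dosing = 10 µM single point, 0.5% DMSO | timing = 50 min enzyme reaction, room temperature, light-protected | detection = FRET, CFP and YFP emission | control set = no-enzyme low, enzyme-DMSO high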
CTSL1 counter: cathepsin L1 inhibition, PFM18AAP counter-screen; recombinant F. hepatica cathepsin L1, Z-Leu-Arg-MCA fluorescence; inhibition, % at 5.96 µM; actives 0.49% (n = 300,000); AID 1906;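 active = inhibition above the mean of all tested compounds plus 3 SD, set per screening campaign, cut at about 17% in these data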;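 note: 0% = plate median of test compound wells and 100% = 1 µM Z-Phe-Ala-diazomethylketone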
HDAC3 inhib: inhibitors of human histone deacetylase 3; O15379; recombinant HDAC3, fluorogenic peptide/trypsin coupled, fluorescence; inhibition, % at 8.3 µM; actives 0.15% (n = 320,000); AID 2718; in the data active = inhibition above about 26%, passing the limit was not always enough
AHR act: human AHR activation. actives 2.5% (n = 320,000). AHR-responsive luciferase reporter cells, luminescence. activation, % at 5 µM. AID 2796. P35869; in the data active = activation above about 47%;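 note: 0% = vehicle wells and 100% = reference agonist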
Target sequence (P35869 whole entry, looked up): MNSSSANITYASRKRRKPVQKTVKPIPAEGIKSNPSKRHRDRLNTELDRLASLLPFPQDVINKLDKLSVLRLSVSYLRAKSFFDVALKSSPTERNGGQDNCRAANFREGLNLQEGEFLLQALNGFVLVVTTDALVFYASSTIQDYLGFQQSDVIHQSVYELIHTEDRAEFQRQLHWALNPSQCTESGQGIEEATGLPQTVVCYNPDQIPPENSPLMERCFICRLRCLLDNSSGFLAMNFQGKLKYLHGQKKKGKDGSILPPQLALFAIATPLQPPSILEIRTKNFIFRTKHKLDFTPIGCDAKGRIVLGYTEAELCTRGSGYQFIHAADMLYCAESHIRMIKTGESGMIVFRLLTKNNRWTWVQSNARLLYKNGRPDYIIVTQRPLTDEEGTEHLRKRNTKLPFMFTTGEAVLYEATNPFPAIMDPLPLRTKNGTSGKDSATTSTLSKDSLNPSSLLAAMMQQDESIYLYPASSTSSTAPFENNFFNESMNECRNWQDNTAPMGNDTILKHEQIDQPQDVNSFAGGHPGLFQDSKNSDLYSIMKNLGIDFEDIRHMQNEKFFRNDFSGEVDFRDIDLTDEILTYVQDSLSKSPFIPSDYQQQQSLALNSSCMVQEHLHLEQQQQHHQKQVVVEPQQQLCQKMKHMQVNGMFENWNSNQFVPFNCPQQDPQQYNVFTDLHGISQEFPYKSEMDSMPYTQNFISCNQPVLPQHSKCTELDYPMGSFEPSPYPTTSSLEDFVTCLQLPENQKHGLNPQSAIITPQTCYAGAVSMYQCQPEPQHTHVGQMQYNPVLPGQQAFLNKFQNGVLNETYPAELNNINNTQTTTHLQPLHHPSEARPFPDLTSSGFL
AHR act cf: human AHR activation, confirmation; AID 2845; human cells, AHR-responsive luciferase reporter, luminescence; shares compounds with AHR act; activation, % at 9 µM; actives 87% (n = 2,300); in the data active = activation above about 49%;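 note: HepG2 hepatoma cells carrying a DRE-driven firefly luciferase reporter; 0% = vehicle wells and 100% = reference agonist wells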
PXR act counter: activates human PXR in AHR activator counter-screen | shares compounds with AHR act | cell-based PXR reporter, luciferase luminescence | activation, % at 11.6 µM | actives 88% (n = 2,300); in the data active = activation above about 11%;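 note: human hepatoma DPX-2 cells expressing full-length human PXR; 0% = DMSO and 100% = reference agonist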
GAA30 FXN cntr: GAA30 FXN promoter activation counter-screen | shares compounds with FXN GAA850 act | HEK293 lucGAA30 FXN promoter luciferase, 24 h; DMSO = 0%, 5 µM ipriflavone = 100% | activation, % at 6 µM | actives 66% (n = 1,900) | AID 588350;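 active = mean activation above the mean of solvent-only control wells plus 3 SD, cut at about 22% in these data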;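 note: counterscreen of GAA850 promoter hits where activity marks nonselective or luminescence artifacts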
GAA850 confirm: confirmation of GAA850 frataxin (FXN) promoter activators | shares compounds with FXN GAA850 act | HEK293 lucGAA850 FXN promoter luciferase reporter, 24 h; 100% = activation by SAHA | activation, % at 6 µM | actives 86% (n = 1,900) | AID 588351;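 active = mean activation above a set limit taken from the primary screen, cut at about 8% in these data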;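 note: 0% = DMSO wells and 100% = 10 µM SAHA wells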
* hit, by the source's call; / = not tested or not shown.

SMILES	FXN GAA850 act	M18AAP inhibitor	SENP1 FRET inh	CTSL1 counter	HDAC3 inhib	AHR act	AHR act cf	PXR act counter	GAA30 FXN cntr	GAA850 confirm
COc1cccc(/C=C/c2ccc3cccc(O)c3n2)c1	8.7*	2	4	4	3	83*	120*	22*	4	29*
CCC(C)[C@H](NC(=O)C1CC(=O)N(c2ccc3c(c2)OCO3)C1)C(=O)NC1CCCCC1 (some centres undefined)	-1	20	5	1	0	0	/	/	/	/
N#Cc1ccc(NC(=O)C2=COCCO2)cc1	3	/	-1	/	5	4	/	/	/	/
O=C(NCCCn1ccnc1)c1cc2cc([N+](=O)[O-])ccc2oc1=O	12*	-6	2	1	-1	4	/	/	11	7
COc1cccc(/C=C2\SC(=S)N(CCC(=O)NC3C=CS(=O)(=O)C3)C2=O)c1 (centres undefined)	10*	8	2	1	11	-1	/	/	30*	14*
COc1ccc(-c2nn(-c3ccccc3)cc2CNC[C@H]2O[C@@H](n3cnc(C(N)=O)n3)[C@H](O)[C@@H]2O)cc1	1	/	-1	/	/	/	/	/	/	/
O=C(c1ccc(Cl)cc1)c1oc2ccccc2c1CS(=O)c1ccccc1 (centres undefined)	1	4	4	3	8	8	/	/	/	/
CC1(C(=O)NCC2CC2)Cc2c(-c3ccc4c(c3)OCO4)ccnc2O1 (centres undefined)	-4	/	2	/	/	/	/	/	/	/
Cc1cc(C)n2nc(-c3cccc(Br)c3)cc2n1	9.1*	-1	3	-1	-11	107*	129*	18*	107*	44*
COc1ccc(CCNC(=O)c2cc3c(=O)n4cccc(C)c4nc3n(Cc3ccco3)c2=N)cc1OC	13*	12	-28	4	2	7	/	/	3	6
O=C(c1[nH]c(C(F)(F)F)nc1-c1ccccc1)N1CCC2(CC1)C(=O)NCN2c1ccccc1	/	/	0	/	/	/	/	/	/	/
O=C(N/N=C/c1cccs1)c1cccc2cc[nH]c12	4	-5	-1	-1	8	33	/	/	/	/
CCN(c1ccc(OC)cc1)S(=O)(=O)c1nnc(NC(=O)c2ccc(C)cc2)s1	1	-5	0	-3	-1	0	/	/	/	/
Nc1c(C(=O)c2ccc(Br)cc2)oc2ccccc12	7.7*	1	-45	3	1	122*	176*	/	93*	34*
CCN(CC)C(=O)Oc1ccc(Cl)c2cccnc12	4	6	1	-2	/	10	/	/	/	/
C=CCn1c(SCC(=O)c2ccc(O)c(O)c2)nnc1-c1cccc(C)c1	3	/	3	/	5	2	/	/	/	/
O=C(Nc1ccc2c(c1)OCO2)c1ccc(Br)s1	20*	13	-11	-1	2	131*	93*	25*	108*	38*
Nc1nc(-c2ccccc2)cc(-c2ccccc2O)n1	9.3*	-4	1	0	0	82*	174*	22*	53*	48*
Cc1nn(C)cc1C(=O)NNC(=S)Nc1ccccc1	6	14	1	-1	2	3	/	/	/	/
O=C(NCc1cccnc1)c1cc(C2CCCN(S(=O)(=O)c3cccc4cccnc34)C2)on1 (centres undefined)	1	/	6	/	/	/	/	/	/	/
O=C(Nc1ccc2c(c1)OCO2)c1n[nH]c(=O)c2ccccc12	9.8*	10	-3	1	7	132*	132*	43*	100*	40*
Cc1[nH]c2ccccc2c1SCc1ccccc1	15*	8	-1	-1	/	128*	103*	38*	13	7
Oc1ccccc1CNCc1ccccc1	0	4	5	-1	-4	0	/	/	/	/

Source: PubChem BioAssay
